Experiments:
Format in all cases: functional
Rattus norvegicus [1] = assay: Inhibitory activity against AII-Induced Pressor response at 0.03 mg/Kg at 3 hour
How it was run: (§1)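 Male Wistar-Imamichi rats (300–400 g) cannulated under pentobarbital (50 mg/kg ip), fasted 24 h, tested conscious the next day. AII 50 ng/kg iv was repeated until constant, then compound in 50% aqueous DMF given orally. AII was repeated over 8 h, and mean blood pressure response inhibition (%) was recorded at 1, 3, 6 h. n = 3–5.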

Rattus norvegicus [2] = assay: Inhibitory activity against AII-Induced Pressor response at 0.3 mg/Kg at 6 hour; how it was run: as §1
Rattus norvegicus [3] = assay: Inhibitory activity against AII-Induced Pressor response at 0.3 mg/Kg at 1 hr; how it was run: as §1
Rattus norvegicus [4] = assay: Inhibitory activity against AII-Induced Pressor response at 0.03 mg/Kg at 6 hour; how it was run: as §1
Rattus norvegicus [5] = assay: Inhibitory activity against AII-Induced Pressor response at 0.1 mg/Kg at 6 hour; how it was run: as §1
Rattus norvegicus [6] = assay: Inhibitory activity against AII-Induced Pressor response at 0.03 mg/Kg at 1 hr; how it was run: as §1
Rattus norvegicus [7] = assay: Inhibitory activity against AII-Induced Pressor response at 0.3 mg/Kg at 3 hour; how it was run: as §1
Rattus norvegicus [8] = assay: Inhibitory activity against AII-Induced Pressor response at 0.1 mg/Kg at 3 hour; how it was run: as §1
Rattus norvegicus [9] = assay: Inhibitory activity against AII-Induced Pressor response at 0.1 mg/Kg at 1 hr; how it was run: as §1

## CCCc1nc(C(C)(C)O)c(C(=O)OCOC(=O)C(C)(C)C)n1Cc1ccc(-c2ccccc2-c2nn[nH]n2)cc1
Rattus norvegicus [1]
  inhibition in vivo at 0.03 mg/kg: 41%
Rattus norvegicus [2]
  inhibition in vivo at 0.3 mg/kg: 90%
Rattus norvegicus [3]
  inhibition in vivo at 0.3 mg/kg: 76%
Rattus norvegicus [4]
  inhibition in vivo at 0.03 mg/kg: 43%
Rattus norvegicus [5]
  inhibition in vivo at 0.1 mg/kg: 70%
Rattus norvegicus [6]
  inhibition in vivo at 0.03 mg/kg: 29%
Rattus norvegicus [7]
  inhibition in vivo at 0.3 mg/kg: 85%
Rattus norvegicus [8]
  inhibition in vivo at 0.1 mg/kg: 84%
Rattus norvegicus [9]
  inhibition in vivo at 0.1 mg/kg: 75%
